Data: paper PMC3753203 (Journal of immunology (Baltimore, Md. : 1950), 2013)
pEC50: −log10 of the molar value.

Tests used:
[1] = tested on: collagen-induced arthritis in mice; details: 15-mer SE peptidic ligand in vivo in mice; ref [10]; cited from earlier work
NO signaling [2] = experiment: NO signaling activation; assay type: cell-based; details: read-out: EC50 NO, Table I
[3] = biological target: T1, recombinant mouse CRT (calreticulin) (Mus musculus, UniProt P14211); experiment: Surface plasmon resonance binding to immobilized CRT; details: SPR, 25°C, 10 mM HEPES pH 7.4, 50 mM KCl, 0.5 mM CaCl2, 100 μM ZnCl2, 0.005% surfactant P-20; mouse CRT immobilized 3000 RU; 10 μl/min; mean ± SEM
T1 sequence (P14211 18-416): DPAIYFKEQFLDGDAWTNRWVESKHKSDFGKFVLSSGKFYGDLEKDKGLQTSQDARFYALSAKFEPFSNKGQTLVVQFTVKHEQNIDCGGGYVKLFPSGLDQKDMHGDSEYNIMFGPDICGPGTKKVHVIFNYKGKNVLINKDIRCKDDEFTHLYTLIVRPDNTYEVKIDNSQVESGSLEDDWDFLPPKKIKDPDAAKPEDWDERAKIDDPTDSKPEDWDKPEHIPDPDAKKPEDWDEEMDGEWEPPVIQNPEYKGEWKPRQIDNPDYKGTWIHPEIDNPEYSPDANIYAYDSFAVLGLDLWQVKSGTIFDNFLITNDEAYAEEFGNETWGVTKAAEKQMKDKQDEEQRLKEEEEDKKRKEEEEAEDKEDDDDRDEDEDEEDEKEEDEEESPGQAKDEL

[4] = tested on: osteoclast differentiation of DBA/1 mouse BMCs; details: 15-mer linear peptide; ref [10]; cited from earlier work
trypsin/chymotrypsin = details: linear peptidic SE ligand, completely degraded; ref [11]; cited from earlier work
[5] = tested on: erosive bone damage in CIA mice; experiment: Micro-CT of bone damage in CIA mice; assay type: in vivo, mouse; details: all treated mice, various doses
How it was run: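 Limbs from arthritic mice fixed in 10% formalin, stored in 70% ethanol, scanned in water: 80 kV, 80 μA, 0.508 mm Al filter plus acrylic beam flattener, 1600 ms/frame, 400 views at 0.5°, 4 frames averaged, 2×2 binning, 18 μm voxels. Bone masks for carpals, tarsals, calcaneus, talus, phalanges; thresholds 2000 HU cortical, 1200 HU trabecular.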

[6] = tested on: osteoclast formation of BMCs harvested from CIA mice; experiment: Ex vivo OC differentiation of BMCs from treated CIA mice; assay type: in vivo, mouse; details: 6 days OC-differentiating culture, dose-dependent pattern
How it was run: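 DBA/1 mice (7 weeks) were immunised intradermally at the tail base with 100 μg chicken CII in CFA. They received test compound intraperitoneally once weekly at 0.0, 0.8, 8 or 80 ng/gm BW in 50 μl PBS. Bone marrow cells were then cultured for 6 days under OC-differentiating conditions (M-CSF 10 ng/ml; RANKL 20 ng/ml added after day 2). TRAP-positive multinucleated cells (>3 nuclei) were counted.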

[7] = tested on: ROS production in RAW 264.7 pre-OC cells; experiment: ROS production; assay type: cell-based, mouse; details: RAW 264.7, 3 × 10^4/well, in words
How it was run: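 RAW 264.7 cells, 3×10^4 per well, exposed to various test compound concentrations and loaded with CM-H2DCFDA. Fluorescence (ex 488/em 515 nm) read every 5 min over 500 min; ROS expressed as FU/min.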

[8] = tested on: bone matrix degradation by DBA/1 mouse BMC-derived OCs; experiment: Degradation of artificial; assay type: cell-based; details: 100 nM c(HS4-4), primary DBA/1 BMCs, day 15, Von Kossa
How it was run: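 Test compound (100 nM) or PBS was added to mouse BMC cultures on osteoblast-derived matrix. SaOS-2 cells (12,000/well) grew in McCoy's 5A/15% FBS; at 80–90% confluence they were switched to osteoblast differentiation medium (10% FBS, 2mM glutamine, ascorbic acid, 10mM β-glycerol phosphate) for 20–25 days, then removed with 15mM NH4OH. DBA/1 BMCs (200,000/well) received M-CSF 10 ng/ml for 2 days, then M-CSF plus RANKL 20 ng/ml. At day 15, cells were removed; remaining matrix was Von Kossa-stained, photographed and area-quantified.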

[9] = tested on: osteoclasts in CIA joint tissues; experiment: OC abundance in joint tissue of CIA mice; assay type: in vivo, mouse; details: various doses incl. 'subclinical'; N=10 PBS, 5 per treatment group; TRAP
How it was run: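 Limbs from CIA mice given weekly i.p. test compound or PBS decalcified 14 days in 10% EDTA, paraffin-embedded, serially sectioned and stained for TRAP (or H&E). TRAP-positive multinucleated cells counted; total across front and rear paws and knees, mean ± SEM. N=10 PBS, 5 per treatment group.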

[10] = tested on: collagen-induced arthritis in DBA/1 mice; experiment: Collagen-induced arthritis: onset, incidence, arthritis score; assay type: in vivo, mouse; details: i.p.; for disease incidence: log-rank (Mantel-Cox)
[11] = tested on: TRAP-positive mononuclear (pre-OC) bone marrow cells; experiment: Pre-OC abundance in bone marrow of CIA mice; assay type: in vivo, mouse
How it was run: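 Fresh bone marrow cells harvested from CIA mice dosed weekly i.p. with various amounts of test compound or PBS; TRAP staining used to enumerate pre-osteoclasts.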

[12] = tested on: bovine cortical bone disks / mouse BMC-derived OCs; experiment: Ex vivo degradation of bovine bone disks; assay type: cell-based; details: 100 nM c(HS4-4), mouse BMCs, 10 days, OC counts and resorption pits
How it was run: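 Bovine cortical bone disks (5-mm) were sonicated in water, stored dry, and sterilised in ethanol plus 30 min UV. Culture ran 10 days, medium renewed every other day. TRAP-positive OCs per disk were counted; cells were sonicated off in ammonium hydroxide; disks were stained with 1% toluidine blue for 30 s; pits were counted across the whole surface by reflected light. Mean ± SEM.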

bone damage in CIA mice = experiment: X-ray radiological scoring of bone damage in CIA mice; assay type: in vivo, mouse; details: 0.8 and 8.0 ng/gm BW, N = 10, score 0-5
How it was run: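 CIA mice dosed weekly i.p. with 0.8 or 8.0 ng/gm BW test compound or PBS. Limbs X-rayed on a microradiography system (anode current 25mA, 4.5 s exposure). Coded films scored blind by a rheumatologist, front and rear paws separately, 0–5 (none to complete joint destruction). N=10.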

[13] = tested on: osteoclast differentiation of DBA/1 mouse BMCs; experiment: In vitro OC differentiation, mouse bone marrow cells; assay type: cell-based; details: M-CSF + RANKL, 6 days
NO signaling [14] = details: ref [11]; cited from earlier work
[15] = 80 ng/gm BW per week, N=10 per group
[16] = 800 ng/gm BW per week, N=10 per group

Substance: 65-KDLLEQKRAAVDTYC-79 [65-79*0401]
- effect on erosive bone damage in CIA [1]: enhanced erosive bone damage in collagen-induced arthritis
- pEC50 (NO signaling [2]): 4.22
- Affinity to CRT, ka [3]: 5.1 ± 4.8 ×10^4 1/Ms
- Affinity to CRT, kd [3]: 7.4 ± 3.1 ×10^−3 1/s
- osteoclastogenesis activation [4]: can activate osteoclastogenesis
- time to complete degradation by trypsin/chymotrypsin (trypsin/chymotrypsin): ≤ 30 min

Substance: 70-QKRAA-74 [70-74*0401]
- Affinity to CRT, ka [3]: 2.9 ± 2.9 ×10^2 1/Ms
- Affinity to CRT, kd [3]: 5.6 ± 5.1 ×10^−3 1/s

Substance: cQKRAA [c(HS4-4)]
- erosive bone damage (micro-CT) [5]: more severe erosive bone damage
- pEC50 (NO signaling [2]): 9.00
- Affinity to CRT, ka [3]: 2.7 ± 0.5 ×10^3 1/Ms
- Affinity to CRT, kd [3]: 1.4 ± 0.2 ×10^−3 1/s
- OCs formed ex vivo by BMCs from treated CIA mice [6]: significantly higher numbers of OCs in a similar dose-dependent pattern
- ROS signaling [7]: activated ROS signaling
- degradation of artificial bone matrix [8]: higher capacity to degrade artificial bone matrix
- OC numbers in arthritic joints [9]: significantly higher numbers of OCs
- CIA soft tissue disease parameters (onset, incidence, score) ([10]; 0.8 ng/gm BW per week): no effect on any of the three CIA soft tissue disease parameters
- CIA soft tissue disease parameters (onset, incidence, score) ([10]; 8.0 ng/gm BW per week): no effect on any of the three CIA soft tissue disease parameters
- disease onset [10, 15]: significantly facilitated disease onset
- mean arthritis scores (joint swelling) ([10]; 80 ng/gm BW per week, N=10 per group, 4-point scale per paw): significantly increased mean arthritis scores
- disease incidence [10, 15]: increased disease incidence
- mean arthritis scores, effect in the higher dose ([10]; 800 ng/gm BW per week ("the higher dose"), N=10 per group): but not in the higher dose
- disease onset [10, 16]: significantly facilitated disease onset
- disease incidence [10, 16]: increased disease incidence
- TRAP-positive pre-OC cells in bone marrow ([11]; 80 ng/gm BW group): peak effect
- TRAP-positive mononuclear (pre-OC) cells in bone marrow, dose dependence ([11]; all c(HS4-4)-treated mice): dose-dependent effect
- degradation of bovine bone disks [12]: higher capacity to degrade artificial bone matrix and bovine bone disks ex vivo
- bone damage (radiological score, X-ray) (bone damage in CIA mice): significantly higher bone damage
- OC differentiation (in words) [13]: markedly enhanced OC differentiation in a dose-dependent manner
- NO signaling activation, concentration (NO signaling [14]): low nM concentrations
